Here are results for three compounds from article PMC3227549 (Journal of natural products, 2010).

The test system of assay [1] is voltage gated sodium channel (VGSC). The note with it: cited from earlier work.
Assay [2] has as its system site 2 of the mammalian VGSC. The note with it: cited from earlier work.
Assay [3] deals with Neuro-2a mouse neuroblastoma cells. In words: Cytotoxicity to Neuro-2a mouse neuroblastoma cells. The format is cell-based.
Assay [4] has as its system spontaneous Ca2+ oscillations in neocortical neurons. In words: Suppression of spontaneous Ca2+ oscillations. In kind it is cell-based, mouse.
The subject of assay [5] is voltage gated sodium channel (VGSC). Put plainly: Sodium influx / activation of VGSC in neocortical neurons. In kind it is cell-based. The settings on record: mouse neocortical neurons. A digest of the protocol:
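Primary neocortical neurons from embryonic day 16 Swiss-Webster mice were trypsin-dissociated, given 10 μM cytosine arabinoside on day 2, then Neurobasal/B-27 serum-free medium, and used at DIV 8–13. Cells were loaded for 1 h at 37 °C with 10 μM SBFI-AM and 0.02% Pluronic F-127, then washed in Locke's buffer. Ex 340/380 nm, em 505 nm, read every 5 s, with 60 s baseline before test compound addition. EC50 by nonlinear logistic regression.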

Assay [6] concerns H-460 human lung adenocarcinoma cells. Put plainly: Cytotoxicity to H-460 human lung adenocarcinoma cells. In kind it is cell-based.
In another assay the test system is brine shrimp. In words: Brine shrimp toxicity assay. The format is in vivo. The note with it: pure compound.

Entries after “also recorded” stand apart in the source; their conditions may differ.

Turning to `CCC[C@@H](C)[C@H](O)[C@H](C)[C@H]1OC(=O)[C@H]([C@@H](C)O)NC(=O)[C@H](C(C)C)OC(=O)[C@H](C)[C@H](O)[C@H]([C@@H](C)CC)NC(=O)[C@@]2(C)CSC(=N2)[C@@]2(C)CSC(=N2)c2csc(n2)C[C@H](OC)[C@@H]1C` [Compound 1, hoiamide A], the “kind of agonism in stimulation of sodium influx in neocortical neurons” value in assay [1] is listed as “partial agonist”. Besides, in assay [2], the “inhibition of binding of [3H]batrachotoxin to site 2 of the mammalian VGSC” value is “inhibits the binding”.

Consider `CCC[C@@H](C)[C@H](O)[C@H](C)[C@H]1OC(=O)[C@H]([C@@H](C)O)NC(=O)[C@H]([C@@H](C)CC)OC(=O)[C@H](C)[C@H](O)[C@H]([C@@H](C)CC)NC(=O)[C@@]2(C)CSC(=N2)[C@@]2(C)CSC(=N2)c2csc(n2)C[C@H](OC)[C@@H]1C` [Compound 2, hoiamide B], for which the “Neuro-2a (IC50 μM)” value in assay [3] was “Inactive”.

Regarding `CCC[C@@H](C)[C@H](O)[C@H](C)[C@@H](O)[C@@H](C)[C@H](Cc1nc(C2=N[C@@](C)(C3=N[C@@](C)(C(=O)N[C@H]([C@@H](O)[C@@H](C)C(=O)OCC)[C@@H](C)CC)CS3)CS2)cs1)OC` [Compound 3, hoiamide C], the “suppressed spontaneous Ca2+ oscillations, EC50” value in assay [4] is “no significant effects; also recorded: no significant pharmacological activity”. Moreover, the “stimulated sodium influx, EC50” value in assay [5] is reported as “no significant effects; also recorded: no significant pharmacological activity”. In addition, the “H-460 (IC50 μM)” value in assay [6] is “Inactive”. Moreover, in assay [3], the “Neuro-2a (IC50 μM)” value is listed as “Inactive”. The “LC50 in the brine shrimp toxicity assay” value with brine shrimp turned out to be 1.3 µM.
